This is a sample that favours compounds with a hit; in the whole collection about 6.6% have one here.
Jurkat tox 60K: cytotoxicity toward Jurkat T cells, primary screen, cytotoxicity control, cell-based, Jurkat E6.1, 60K MLSMR library | Jurkat E6.1 viability, ATP luminescence, 48 h | 56,000 tested, 1.2% active | inhibition, % at 4 µM;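 active = inhibition above the mean inhibition of all tested compounds plus 3 SD, cut at about 28% in these data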
Lung fibro prol: antiproliferative effect on LL 47 fibroblasts – human, LL 47 cells, CellTiter-Glo luminescence, primary screen; LL 47 human lung fibroblast viability, ATP luminescence; hits give low values; viability, % at 10 µM; 85,000 tested, 1.1% active;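 active = viability at or below 50% in the single dose screen; inactive = viability above 50%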;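 also: compound exposure lasted 72 h before the ATP readout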
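Benchmarks: Cell-only wells, no compound | Test system: LL 47 human lung fibroblasts, passage 12 or lower | Input: 1,150 cells/well | Measured by: CellTiter-Glo luminescence measuring cellular ATP | Medium: IMEM, 15% FBS supplement | Schedule: Overnight attachment after seeding, then 72 h compound exposure at 37 °C | Doses: Compound addition at 0.1% DMSO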
H69AR inhibit: proliferation blockers of H69AR lung cancer cells, primary screen, cell-based, human, 86K library | H69AR lung tumor viability, ATP luminescence, 72 h; hits give low values | viability, % at 10 µM | 85,000 tested, 6% active | AID 598, 2007;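 active = viability at or below 40%; inactive = viability above 40%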;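 also: multidrug resistant small cell line overexpressing MRP-1 efflux transporter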
HUVEC inhibit: inhibitors of HUVEC proliferation, primary screen, cell-based, 384-well; viability, % at 10 µM (by protocol); CellTiter-Glo luminescence, 72 h; hits give low values; 86,000 tested, 1.1% active; AID 648, 2007;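 active = viability at or below 30%; inactive = viability above 30%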
Large screens that a line does not name were inactive.

O=C(c1ccco1)N1CCN(CC(O)COc2ccc3oc4ccccc4c3c2)CC1 (centres undefined)	none
O=C1c2ccccc2-c2onc3ccc(NCc4ccco4)c1c23	H69AR inhibit 34.1 (no result: Jurkat tox 60K)
c1ccc(-c2noc(-c3ccc4ccccc4c3)n2)nc1	none
COc1cccc(C(=O)/C=C/Nc2cc(C)ccc2O)c1	Jurkat tox 60K 64, H69AR inhibit 8.9
COc1ccc(S(=O)(=O)N2CCOCC2)c(Cl)c1Cl	none
COc1ccc(NC(=O)OC(C)C)cc1	none (no result: Jurkat tox 60K)
Cc1ccc2c(c1)c1c3n2CCN(C(=O)C2CC2)C3CCC1 (centres undefined)	none
Cc1cc(C)n(CC(=O)NCc2cc(-c3nn(C)c(=O)c4ccccc34)ccc2C)n1	H69AR inhibit 30.2
CCOc1ccc(Br)cc1S(=O)(=O)Nc1nc(CN2CCOCC2)nc2sc(C)c(C)c12	H69AR inhibit 33.6 (no result: Jurkat tox 60K)
C=CCOC(=O)C(C#N)c1nc2ccccc2nc1N1CCC(C(=O)OCC)CC1 (centres undefined)	H69AR inhibit 39 (no result: Jurkat tox 60K)
CCOC(=O)c1cnc(SCC(=O)Nc2ccc(N3CCOCC3)c(Cl)c2)nc1N	none (no result: Jurkat tox 60K)
CCOC(=O)c1ccccc1NS(=O)(=O)c1ccccc1F	none
COc1cc(C(=O)OCC(=O)c2cc(C)n(C)c2C)cc(NC(=O)c2ccco2)c1OC	H69AR inhibit 11, HUVEC inhibit 27
COCCNC(=O)CCSc1nc(-c2ccc(OC)cc2)cc(C(F)(F)F)n1	none (no result: Jurkat tox 60K)
O=C(Nc1ccc(Cl)cn1)c1cccc(F)c1	Jurkat tox 60K 85
CCCCNC(=O)CSc1nc2ccc(N3CCOCC3)cc2c(=O)n1CCc1ccccc1	H69AR inhibit 8.9, HUVEC inhibit 26 (no result: Jurkat tox 60K)
CCOC(=O)N1CCC(NS(=O)(=O)c2ccc3c(c2)OCC(=O)N3)CC1	none
O=C(Nc1nc(=S)ss1)c1ccc(Cl)cc1Cl	none (no result: Jurkat tox 60K)
CC(=O)Nc1nc(SCCCc2ccccc2)n[nH]1	none
CCCCOc1ncnc2c1[nH]c1ccccc12	Jurkat tox 60K 76.5 (no result: H69AR inhibit)
N#CC1=C(N)C(C#N)(C#N)[C@H](c2c(F)cccc2F)[C@H]2CC3(CC=C12)OCCO3	H69AR inhibit 3.0
Cc1noc(C)c1COc1cccc(C(=O)OCC(=O)N2CC(=O)Nc3ccccc32)c1	Jurkat tox 60K 84, H69AR inhibit 22
CCOC(=O)Nc1ccc2c(c1)Nc1ccccc1S2	none
CC(C)(C)c1ccc(CN2C3=NCCCN3c3ccccc32)cc1	H69AR inhibit 15 (no result: Jurkat tox 60K)
Cc1ccc(S(=O)(=O)N2CCN(C(=O)CN3CCOCC3)C2c2ccccc2)cc1 (centres undefined)	H69AR inhibit 7.1
CCc1ccc2nc(NC(=O)c3cc(C)on3)sc2c1	Jurkat tox 60K 82, H69AR inhibit 17
C#CCSc1nnc(-c2ccc(C)cc2)o1	none (no result: Jurkat tox 60K)
Cc1sc2nc(CN3CCOCC3)nc(NS(=O)(=O)c3ccc4c(c3)OCCO4)c2c1C	none
COCCNC(=O)C(C)N(c1ccc(Oc2ccccc2)cc1)S(C)(=O)=O (centres undefined)	none
Cc1sc2nc(CN3CCOCC3)nc(NS(=O)(=O)c3ccccc3)c2c1C	none (no result: Jurkat tox 60K)
O=C(c1ccc(Br)o1)N1CCN(Cc2ccc3c(c2)OCO3)CC1	none
N#CC1=C2C=CC=CN2CC1=O	none (no result: Jurkat tox 60K)
CCn1c(=O)c(C(=O)Nn2c(C)nc3ccccc3c2=O)c(O)c2ccccc21	none
CC1CCCC(NC(=S)Nc2ccc(SC(F)F)cc2)C1C (centres undefined)	Lung fibro prol 34.1, H69AR inhibit 9.1 (no result: Jurkat tox 60K)
O=C(Nc1ccccc1O)c1ccc(Cl)cc1	none
O=C(c1ccco1)N1CCN(C(=O)c2cc(-c3ccccn3)nc3ccc(Cl)cc23)CC1	H69AR inhibit 38
COC(=O)c1ccc(C(=O)OC)c(NC(=O)CSc2nc(-c3ccco3)cc(C(F)(F)F)n2)c1	none
O=C(c1ccco1)N1CCN(C(=O)c2cc(-c3ccccc3)nc3ccccc23)CC1	none (no result: Jurkat tox 60K)
CCOC(=O)c1cnc(SCC(=O)Nc2cc(C(F)(F)F)ccc2N2CCOCC2)nc1N	H69AR inhibit 36
COC(=O)C1=C(C)NC(C)=C(C(=O)OC)C1c1ccc2ccccc2n1	none (no result: Jurkat tox 60K)
CCOC(=O)N1CCN(C(=O)c2ccc3c(=O)n(CCC4=CCCCC4)c(=O)[nH]c3c2)CC1	H69AR inhibit 39
CC(NC(=O)CCC1COc2ccccc2O1)c1ccccc1 (centres undefined)	none (no result: Jurkat tox 60K)
CC1CCCCN1C(=O)CSc1nnc(-c2ccc(Cl)s2)o1 (centres undefined)	none (no result: Lung fibro prol, H69AR inhibit, HUVEC inhibit)
CCOC(=O)C1=C(C)NC(SCC(=O)Nc2nc(C)cs2)=C(C#N)C1c1cccs1 (centres undefined)	H69AR inhibit 37 (no result: Jurkat tox 60K)
Cc1c(Cl)cccc1NC(=O)CCCN1C(=O)CCC1=O	none (no result: Jurkat tox 60K)
CO/N=C/C(=N\Nc1ccc(C)cc1)C(=O)c1ccc(OC)cc1	H69AR inhibit 22 (no result: Jurkat tox 60K)
Cc1cccc(OCC(=O)Nc2cc(C)c(C)cc2O)c1	none
Cc1[nH]c2ccccc2c1SCCN	H69AR inhibit 34.6
Cc1cc(C(=O)N2CCc3ccccc32)n(-c2ccccc2)n1	H69AR inhibit 22
COc1ccc(CNC(=O)c2ccc3c(c2)N(C)C(=O)CS3=O)cc1 (centres undefined)	none
COc1ccc(C)cc1NC(=O)COC(=O)c1c(C)noc1C	none (no result: Jurkat tox 60K)
Fc1ccc2c(Cl)c(-c3nnc(-c4cccs4)o3)sc2c1	Lung fibro prol 24, H69AR inhibit 12
COc1ccccc1C1CC(c2c(-c3ccccc3)c3cc(Cl)ccc3[nH]c2=O)=NN1S(C)(=O)=O (centres undefined)	H69AR inhibit 8.3, HUVEC inhibit 25.9 (no result: Jurkat tox 60K)
Cc1ccc(C(=O)N2CCSCC2)cc1	none (no result: Jurkat tox 60K)
CCCCCCOC(=O)C(C#N)c1nc2ccccc2nc1N1CCCCC1 (centres undefined)	none
COc1ccc(Cn2c(C)c(C)c(C#N)c2NC(=O)Nc2cccc(Cl)c2)cc1	H69AR inhibit 36.2 (no result: Jurkat tox 60K)
Cc1ccc(CNC(=O)CSCC(=O)O)cc1	none (no result: Jurkat tox 60K)
CN1CCN(Cc2ccc(OCc3ccccc3)cc2)CC1	none (no result: Lung fibro prol)
C#CCSc1nnc(-c2cccc3ccccc23)o1	H69AR inhibit 21
COc1ccccc1C1N(c2cc(Cl)ccc2OC)C(=O)C2CCCN21 (centres undefined)	none
CCCCOc1cccc(C(=O)N(Cc2cccs2)C2CCS(=O)(=O)C2)c1 (centres undefined)	H69AR inhibit 37
CCOc1cc(/C=N\NC(=O)Cn2nc([N+](=O)[O-])cc2C)ccc1OCc1cccc2ccccc12	H69AR inhibit 16 (no result: Jurkat tox 60K)
Cc1ccc(S(=O)(=O)N2CCSC2)cc1C	none (no result: Jurkat tox 60K)
CCN1C(=O)/C(=C/c2cccs2)N(C)C1=S	none (no result: Jurkat tox 60K)
Cc1sc2nc(CN3CCOCC3)nc(NCCc3ccccc3)c2c1C	H69AR inhibit 30.5 (no result: Jurkat tox 60K)
COC(=O)c1cc(NC(=O)c2cccc(C(F)(F)F)c2)c(=O)oc1C/C=N/OCc1cccc(Cl)c1Cl	H69AR inhibit 13 (no result: Jurkat tox 60K)
